Experimental findings from PubChem BioAssay AID652236 (Johns Hopkins Ion Channel Center, 2013) are described below.

The structures appear in SMILES notation. Hit rate of the full screen: of about 2,300 compounds, fewer than 10 were called active. The list is a sample of the results. A number with no mark means an inactive call.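 How the source made its calls: active means duplicate-mean ratio percent above the mean of iodide-only control wells, which defines zero, plus 5 of their SD; inactive means the rest.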

Chain of Chloride channel protein 1 (Rattus norvegicus) (P35524 whole entry, looked up): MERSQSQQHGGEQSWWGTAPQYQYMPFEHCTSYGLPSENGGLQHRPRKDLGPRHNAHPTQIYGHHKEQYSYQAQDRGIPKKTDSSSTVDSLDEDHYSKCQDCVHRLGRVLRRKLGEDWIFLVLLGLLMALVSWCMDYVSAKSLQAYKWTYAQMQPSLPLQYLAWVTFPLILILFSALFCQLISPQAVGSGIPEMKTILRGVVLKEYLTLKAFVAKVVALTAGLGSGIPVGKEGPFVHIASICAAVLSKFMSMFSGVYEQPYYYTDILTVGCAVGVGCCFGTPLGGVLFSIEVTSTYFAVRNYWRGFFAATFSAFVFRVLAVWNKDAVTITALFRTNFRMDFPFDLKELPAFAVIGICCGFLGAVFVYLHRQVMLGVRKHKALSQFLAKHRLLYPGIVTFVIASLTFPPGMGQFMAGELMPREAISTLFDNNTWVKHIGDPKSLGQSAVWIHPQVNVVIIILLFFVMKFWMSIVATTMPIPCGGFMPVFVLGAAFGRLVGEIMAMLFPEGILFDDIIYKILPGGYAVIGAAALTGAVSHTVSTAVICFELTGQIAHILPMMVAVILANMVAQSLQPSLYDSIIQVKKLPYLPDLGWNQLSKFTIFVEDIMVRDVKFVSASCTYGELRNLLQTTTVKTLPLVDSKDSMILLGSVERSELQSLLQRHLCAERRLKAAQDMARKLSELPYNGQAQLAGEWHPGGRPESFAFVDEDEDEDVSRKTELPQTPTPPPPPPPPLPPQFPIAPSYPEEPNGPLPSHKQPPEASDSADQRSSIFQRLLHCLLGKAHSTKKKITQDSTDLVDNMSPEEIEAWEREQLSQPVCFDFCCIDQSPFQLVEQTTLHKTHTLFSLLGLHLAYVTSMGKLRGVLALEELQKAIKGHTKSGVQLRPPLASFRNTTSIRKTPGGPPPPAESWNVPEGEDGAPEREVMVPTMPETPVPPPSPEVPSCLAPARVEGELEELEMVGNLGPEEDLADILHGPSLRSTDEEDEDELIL

This assay concerns the target Chloride channel protein 1 (Rattus norvegicus) (UniProt P35524). Kind of assay: ClC-1 chloride channel inhibition, selectivity assay for TMEM16A inhibitor project, cell-based, voltage-dependent ClC-1 (AID 652236).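 Further: higher percent means stronger block of ClC-1 iodide influx.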 As to conditions: CHO ClC-1-YFP, iodide influx fluorescence quench; at 10 µM; iodide control reads 0, buffer control 100. The method, boiled down:
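Test system: ClC-1 CHO cells with mutant YFP H148Q/I152L; probe or stimulus: iodide trigger solution, 138 mM as 4x stock; incubation: compound 20 min, RT; measured by: YFP fluorescence quench kinetics; benchmarks: buffer, iodide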
In the case of `S=C(NCC1CCCO1)N1CCN(c2ccc(Cl)c(Cl)c2)CC1` (configuration not stated), the ratio percent is -16.5%.

Regarding `COc1ccc(Cl)cc1NC(=O)CCS(=O)(=O)c1cc2c(cc1C)NC(=O)CO2`, the ratio percent was -11%.

In the case of `CCc1cc2c(N3CCN(c4nnc(CC)s4)CC3)ncnc2s1`, the ratio percent is -5%.

Turning to `Cc1cccc(-n2c(SCC(N)=O)nc3c(c2=O)C2(CCCCC2)Cc2ccccc2-3)c1`, the ratio percent was -9.5%.

For the compound `Cc1ccc(-c2csc(-c3c[nH]c4ccccc34)n2)cc1`, the ratio percent is -9.5%.

With `CCCCCc1ccc(-c2ccc(C(=O)O)cc2)nc1`, the ratio percent was -6%.

For the compound `Cn1c(=O)n(C)c2cc(S(=O)(=O)N3CCCc4ccccc43)ccc21`, the ratio percent was -7.5%.

Consider `O=C(Nc1ccccc1)c1ccccc1NC(=O)C(F)(F)F`, for which the ratio percent is -15%.

With `Cc1ccc(NC(=O)C(C)c2cccc(C(=O)c3ccccc3)c2)cc1` (configuration not stated), the ratio percent was -13.5%.

Take `CSc1cccc(NC(=S)N(C(C)C)C(C)c2ccccn2)c1` (configuration not stated): the ratio percent is -3%.

As to `CC(C)(C)C(=O)/C(C#N)=C/c1ccc(O)cc1`, the ratio percent is -8%.

Consider `C=C(C)Cn1c(C)cc(C)c(S(=O)(=O)c2ccccc2C)c1=O`, for which the ratio percent is -6%.

Consider `CCCOc1ccc(Cc2c(Cl)nc(SC)nc2NC)cc1`, for which the ratio percent was -27.5%.

For `CC(NC(=O)c1ccco1)C(=O)Nc1nc(-c2ccccn2)cs1` (configuration not stated), the ratio percent is -2.5%.

For the compound `Cc1ccc2c(c1)N(CC(=O)N1CCCc3ccccc31)C(=O)C(C)O2` (configuration not stated), the ratio percent was -3%.

For `Cn1c(CCN2CCCCCC2)nc2cc(NC(=O)Nc3ccccc3)ccc21`, the ratio percent is -1.5%.

In the case of `Cc1cc(C)cc(NS(=O)(=O)c2ccc(Oc3ncc(C(F)(F)F)cc3Cl)cc2)c1`, the ratio percent was -9.5%.

For `CN(c1cccc(NC(=O)c2ccc(CN3CCc4ccccc4C3)cc2)c1)S(C)(=O)=O`, the ratio percent is -8%.

On to `COc1ccc(S(=O)(=O)NCCCCOc2ccc(Cl)cc2)cc1`, for which the ratio percent is -32.5%.

For the compound `COc1ccc(NC(=O)C2=CC(c3ccc(OC)c(OC)c3)=NS(=O)(=O)N2C)cc1`, the ratio percent was -3.5%.

Consider `Cc1ccccc1-n1nnnc1SCCCC(=O)c1ccc(F)cc1`, for which the ratio percent is -11%.

On to `COc1ccc(-c2nc(CCNC(=O)c3ccc(Br)o3)cs2)cc1`, for which the ratio percent is -12%.

Regarding `O=C(CN1CCN(C(=S)NC2CCCC2)CC1)Nc1ccc(Oc2ccccc2)cc1`, the ratio percent was -15.5%.

As for `CCOC(=O)C1CCN(c2ncnc3c2oc2ccc(Br)cc23)CC1`, the ratio percent was -36.5%.

In the case of `Cc1cc(C=O)c(C)n1-c1ccc(NC2CCCCC2)c([N+](=O)[O-])c1`, the ratio percent was -10.5%.

For the compound `O=C(O)c1ccc(NC(=O)C2CCCCC2)cc1`, the ratio percent is -7%.

`Cc1nc(CNS(=O)(=O)c2ccc(Oc3ccccc3)cc2)cs1`: the ratio percent was -6.5%.

Turning to `S=C(NCc1cccs1)Nc1ccc(Cl)cc1`, the ratio percent is -12.5%.

For the compound `N#CC1=C(SCc2ccccc2)NC(=O)C(C#N)C12CCCC2` (configuration not stated), the ratio percent was -12.5%.

`C=CCSc1nsc(NC(=O)Nc2cccc(C(C)=O)c2)n1`: the ratio percent is -15.5%.

Regarding `O=C(Nc1nc(-c2ccc3c(c2)OCO3)cs1)c1ccncc1`, the ratio percent was -13.5%.

As for `CCC(=O)Nc1ccc2nc(C)n(Cc3ccccc3Cl)c(=O)c2c1`, the ratio percent was -2%.

On to `O=C(N/N=C/c1cc(Cl)cc([N+](=O)[O-])c1O)C(O)(c1ccccc1)c1ccccc1`, for which the ratio percent is -7%.

Take `O=S1(=O)CCN(Cc2ccccc2Cl)CC1`: the ratio percent is -3.5%.

For the compound `O=C(NC(=S)Nc1ccccc1C(=O)O)c1ccc(-c2ccc(Br)cc2)o1`, the ratio percent was -15%.

In the case of `O=C(COC(=O)CCc1c[nH]c(=O)[nH]1)Nc1ccccc1Cl`, the ratio percent was -14%.

For the compound `c1ccc(-c2nnc(SCc3nc4ccccc4[nH]3)o2)cc1`, the ratio percent is -14%.

Consider `O=C1c2ccccc2C(Nc2ccc3c(c2)OCCO3)N1Cc1ccco1` (configuration not stated), for which the ratio percent is -13%.

In the case of `Cc1ccc(NC(=O)CN(C)CC(=O)Nc2cccc(F)c2)cc1[N+](=O)[O-]`, the ratio percent was -20.5%.

Consider `COC(=O)c1ccc(COC(=O)c2c(C)nn(Cc3ccccc3Cl)c2Cl)o1`, for which the ratio percent is -2%.

Turning to `CCn1nccc1C(=O)Nc1ccc(S(=O)(=O)NC23CC4CC(CC(C4)C2)C3)cc1`, the ratio percent is -8.5%.

With `COc1ccc2[nH]cc(/C=C(/C#N)S(=O)(=O)c3ccccc3)c2c1`, the ratio percent was -11.5%.

In the case of `CC1=NN(c2cccc(Cl)c2)C(=O)C12CC(C)=C(C)CS2` (configuration not stated), the ratio percent is -13.5%.

As for `O=C(CSCc1ccc(Cl)cc1)N1CCN(Cc2ccc3c(c2)OCO3)CC1`, the ratio percent was 2.5%.

`COc1ccc(CCC(=O)c2ccc(OC)cc2)cc1`: the ratio percent is -4%.

`Fc1ccc2[nH]c3c(N4CCSCC4)ncnc3c2c1`: the ratio percent was -36.5%.

In the case of `O=C(CNCCC1=CCCCC1)Nc1ccccc1N1CCCCCC1`, the ratio percent was -9%.

As to `CN(C)c1cc[n+](Cc2ccccc2)cc1`, the ratio percent was -5%.

On to `Cc1ccc(-n2[nH]c(C)c(/C=N/N3C(=O)c4cccc5cccc(c45)C3=O)c2=O)cc1`, for which the ratio percent is -16%.

As for `Cc1nc(SCC(=O)N2CCc3ccccc3C2)c2c(C)c(C)sc2n1`, the ratio percent is -16%.

Regarding `O=C(NCCc1ccc2c(c1)OCCO2)c1cc2ccccc2o1`, the ratio percent was -21%.

In the case of `Cc1ccc(F)cc1NC(=O)Cc1nn(C)c(=O)c2ccccc12`, the ratio percent was -14%.

Turning to `Cc1ccc(N)cc1-n1c(C)ccc1C`, the ratio percent is -8%.

As for `CCOC(=O)C(Sc1ncc(C#N)c(N)n1)C(C)C` (configuration not stated), the ratio percent was -18%.

For the compound `Fc1ccc(CSc2nnc(-c3cc4c(s3)-c3ccccc3CC4)o2)cc1`, the ratio percent was -3%.

Regarding `N#Cc1nc(COc2ccc(-c3ccccc3)cc2)oc1NCc1cccnc1`, the ratio percent was -19%.

In the case of `Cc1nc2c(C(=O)NCc3ccc4c(c3)OCO4)c[nH]n2c(=O)c1Cc1ccccc1F`, the ratio percent is -1.5%.

In the case of `COc1cc(CC(=O)Nc2nc(-c3ccc(F)c(F)c3)cs2)cc(OC)c1OC`, the ratio percent was -7%.

With `CN(Cc1cccnc1)C(=O)c1cc(COc2ccc3ncccc3c2)on1`, the ratio percent is -24%.

`Cc1ccc(-c2noc(CSc3nnnn3-c3ccccc3)n2)cc1`: the ratio percent was -1.5%.

In the case of `S=C(NCc1ccc(Cl)cc1)NC12CC3CC(CC(C3)C1)C2`, the ratio percent was -20.5%.

In the case of `Cc1[nH]n(-c2cccc(Cl)c2)c(=O)c1-c1ccc(Cl)cc1`, the ratio percent is -15%.

As for `COC(=O)c1ccc(NC(=O)c2ccccc2NS(=O)(=O)c2ccccc2)cc1`, the ratio percent was -22.5%.

`Cc1noc(C)c1COC(=O)c1cc2ccccc2cc1O`: the ratio percent was -10.5%.

Regarding `CCOC(=O)N1CC=C2C(C#N)=C(N)C(C#N)(C#N)[C@H](c3cccs3)[C@H]2C1`, the ratio percent is -6.5%.

For the compound `CCOC(=O)c1cccc(NC(=O)CCn2nnc3ccccc32)c1`, the ratio percent is -15%.

As for `COc1cccc(CNS(=O)(=O)c2ccc3c(c2)CC(C)N3C(=O)C2CCC2)c1` (configuration not stated), the ratio percent is -19.5%.

`O=C(Nc1cccc(S(=O)(=O)Nc2ccc(Cl)cc2)c1)c1ccc2c(c1)OCCO2`: the ratio percent was -24.5%.

On to `Cc1nc2ccccc2cc1OCc1ccc(F)cc1`, for which the ratio percent was -17%.

For the compound `CCCC(=O)Nc1ccccc1N1CCN(C(=O)c2ccccc2)CC1`, the ratio percent is -12.5%.

As to `CC1CCN(C(=O)c2ccc(CSc3ccc(Cl)cc3)cc2)CC1`, the ratio percent is -22.5%.

On to `CC(=O)c1c(C)[nH]c(C(=O)COC(=O)c2cccc(S(=O)(=O)N(C)c3ccccc3)c2)c1C`, for which the ratio percent is -31%.

`CN1c2ccc(C=O)c3c(C=O)ccc(c23)N(C)C1(C)C`: the ratio percent is -24.5%.

For `COc1ccc(C(=O)NC2CCCc3c2cnn3-c2cccc(C)c2C)c(OC)n1` (configuration not stated), the ratio percent is -21.5%.

For the compound `COc1ccc(CNc2nnnn2C)cc1`, the ratio percent is -10.5%.

On to `CCOC(=O)C1=C(CN2CCc3ccccc32)NC(=O)NC1c1cccc([N+](=O)[O-])c1` (configuration not stated), for which the ratio percent was -12%.

`CSc1nnc2c(n1)OC(c1ccsc1)N(C(C)=O)c1ccccc1-2` (configuration not stated): the ratio percent was -3.5%.

As to `Cc1nc(C)c(-c2csc(NCCc3ccccc3)n2)s1`, the ratio percent is -9%.

As to `CSc1nsc(NC(=O)Nc2ccccc2)n1`, the ratio percent is -7.5%.

Turning to `N#Cc1nc(N)nc(N(c2ccccc2)c2ccccc2)n1`, the ratio percent is -2%.

Consider `CCCc1cc(=S)n2c([nH]c3ccccc32)c1C#N`, for which the ratio percent was -9.5%.

For the compound `C=CCn1c(SCC(=O)Nc2nc3ccccc3s2)nnc1-c1ccccc1O`, the ratio percent was -17.5%.

`CCCCNC(=O)CSc1nc2n[nH]c(C)c2c(=N)n1-c1cccc(Cl)c1C`: the ratio percent is -4.5%.

As to `COc1ccc(OCC(=O)NCCc2ccc(S(N)(=O)=O)cc2)cc1`, the ratio percent was -14%.

On to `O=c1cc(C(F)(F)F)[nH]c(=O)n1C1CCCCC1`, for which the ratio percent was 0%.

`Cc1ccc(-n2ncc3c(N4CCN(c5ccc(F)cc5)CC4)ncnc32)c(C)c1`: the ratio percent was -13%.

As to `Cc1cccc(N=Nc2c(O)[nH]c3ccc(F)cc23)c1`, the ratio percent is 2.5%.

As for `Cc1ccc(C)c(N2CCN(C(=O)CCCCn3c(=O)[nH]c4ccccc4c3=O)CC2)c1`, the ratio percent is -2%.

For `CC(C)CNC(=S)NNC(=O)c1nn(C)cc1Cl`, the ratio percent was -14%.

As for `CCOC(=O)N1CCN(C(=O)c2ccc3c(c2)N(Cc2ccc(C)cc2)CCS3)CC1`, the ratio percent was -13%.

On to `Cc1ccc(C)c(N2CCN(S(=O)(=O)c3ccc4c(c3)oc(=O)n4C)CC2)c1`, for which the ratio percent is -27.5%.

In the case of `COc1ccc(-n2c(C)cc(C(=O)CSc3nnc(-c4cccs4)o3)c2C)cc1`, the ratio percent was -7%.

As to `Cn1c(CN2CCOCC2)nc2cc(NC(=O)c3ccc(Cl)cc3)ccc21`, the ratio percent was -9%.

On to `Cc1ccc2c(c1)N(S(=O)(=O)c1cc(-c3cc(C)no3)ccc1C)CCO2`, for which the ratio percent was -4%.

For `Cc1ccc(N2C(=O)S/C(=C/c3cn(C)c4ccccc34)C2=O)cc1`, the ratio percent was -10%.

`CCCCn1ccnc1C(=O)c1cccc(S(=O)(=O)N2c3ccccc3CC2C)c1` (configuration not stated): the ratio percent is -3%.

Regarding `CCN(CC)S(=O)(=O)c1ccc(N(C)Cc2ccc(C(F)(F)F)cc2)nc1`, the ratio percent was -9%.

As to `O=C(COc1ccccc1)NCc1ccc2c(c1)OCO2`, the ratio percent was -4.5%.

As for `Cc1ccc(C(=O)O)cc1-c1ccc(/C=C2\SC(=O)N(CC(=O)Nc3ccc4c(c3)OCO4)C2=O)o1`, the ratio percent is -5.5%.

`COc1ccc(CN(C)C(=O)CC(c2ccccc2)c2ccccc2)cc1`: the ratio percent was -8.5%.

With `CC(=O)c1cc(CN2CCC(C(=O)Nc3cccc(-c4cscn4)c3)CC2)cs1`, the ratio percent was -16.5%.

As to `O=C1NC(=O)C2C1C(c1ccc([N+](=O)[O-])cc1)=NN2Cc1ccccc1` (configuration not stated), the ratio percent was -32%.
